Laboratory results as given in ChEMBL document CHEMBL4014311, “Discovery of a Hepatitis C Virus NS5B Replicase Palm Site Allosteric Inhibitor (BMS-929075) Advanced to Phase 1 Clinical Studies” (J Med Chem, 2017).

Assays:
[1] = Clearance in Sprague-Dawley rat at 2 mg/kg, iv by LC/MS/MS analysis; assay type: ADME, organism-based; conditions: in vivo
Summary of the method: (§1)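 A 10 min constant-rate jugular vein infusion was given in 90:10 PEG-400/ethanol (v/v), n = 3 rats. Plasma was sampled predose and at 10, 15, 30, 45, 60 min and 2, 4, 6, 8, 24 h, then assayed by LC/MS/MS. Clearance and apparent terminal t1/2 were estimated by noncompartmental analysis.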

Hepatitis C virus = assay: Antiviral activity against HCV genotype 2a infected in human HuH7 cells after 3 days by luciferase reporter assay; assay type: functional, cell-based, Hepacivirus hominis; conditions: Huh-7, 72 h
[2] = Half life in Sprague-Dawley rat at 2 mg/kg,iv by LC/MS/MS analysis; assay type: ADME, organism-based; conditions: Sprague-Dawley, in vivo; summary of the method: as §1
[3] = Protein binding in human serum; assay type: ADME, cell-free; conditions: read-out: PB (converted)
[4] = Protein binding in monkey serum; assay type: ADME, cell-free, Macaca mulatta; conditions: rhesus monkey, read-out: PB (converted)

Molecule `CNC(=O)c1c(-c2ccc(F)cc2)oc2ccc(-c3cc(C(=O)NC4(c5ncccn5)CC4)ccc3C)c(F)c12` [BMS-929075] has a clearance [1] of 1.7 mL/min/kg, an EC50 (Hepatitis C virus) of 481 nM and a half-life [2] of 4.7 h. The fraction unbound [3] was 0.018 and the fraction unbound [4] was 0.028.
